Results from ChEMBL document CHEMBL1153784, “Synthesis, characterization, antiamoebic activity and toxicity of novel bisdioxazole derivatives” (Eur J Med Chem, 2009).
Values belong to the molecule of their own block, whether it stands above or below them.

How the values were obtained:
Entamoeba histolytica = assay: Antiamoebic activity against Entamoeba histolytica HM1:IMSS trophozoites after 72 hrs by microdilution method; assay type: functional, organism-based
Procedure, shortened: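 Trophozoites grown in Diamond TYIS-33 medium in 96-well plates; amoebae detached by chilling on ice. Compounds from freshly prepared 1 mg/ml DMSO stocks, twofold serial dilutions, DMSO at most 0.016%. Plates gassed with nitrogen 10 min, incubated 37 °C 72 h, washed with 0.9% NaCl, stained, dye released with 0.1 N NaOH, OD 490 nm. IC50 by linear regression of % inhibition vs log dose. Triplicate wells, repeated thrice.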

[1] = Toxicity in rat H9c2 cells after 48 hrs by MTT assay; assay type: cell-based
Procedure, shortened: (§1)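 Subconfluent H9c2 cardiac myoblasts exposed to increasing compound concentrations for 48 h at 37 °C in 5% CO2, with an untreated control. Cells washed in PBS, given 5 mg/ml MTT for 45 min at 37 °C. Crystals dissolved in acid isopropanol, absorbance read at 570 nm. Viability = absorbance of treated relative to untreated cells. Run in triplicate.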

[2] = Toxicity in rat H9c2 cells assessed as cell viability at 12.5 ug/ml after 48 hrs by MTT assay; assay type: cell-based; settings: read-out: Activity; procedure, shortened: as §1
[3] = Safety index, ratio of IC50 for rat H9c2 cells to IC50 for Entamoeba histolytica HM1:IMSS trophozoites; assay type: toxicity, cell-based; settings: read-out: Ratio IC50

SMILES: CC(C)c1ccc(C2ON=C(c3ccc(C4=NOC(c5ccc(C(C)C)cc5)O4)cc3)O2)cc1 (stereo not given)
- IC50 (Entamoeba histolytica): 4.65 µM

SMILES: Clc1ccc(C2ON=C(c3ccc(C4=NOC(c5ccc(Cl)cc5)O4)cc3)O2)cc1 (stereo not given)
- IC50 (Entamoeba histolytica): 4.21 µM

SMILES: O/N=C/c1ccc(/C=N/O)cc1
- IC50 (Entamoeba histolytica): 5.73 µM

SMILES: Clc1cccc(C2ON=C(c3ccc(C4=NOC(c5cccc(Cl)c5)O4)cc3)O2)c1 (stereo not given)
- IC50 (Entamoeba histolytica): 1.41 µM
- IC50 at 48 h [1]: 8 µM
- viability at 48 h, 12.5 ug/ml [2]: 83.5%
- selectivity ratio [3]: 5.67

SMILES: COc1ccc(C2ON=C(c3ccc(C4=NOC(c5ccc(OC)cc5)O4)cc3)O2)cc1 (stereo not given)
- IC50 (Entamoeba histolytica): 1.01 µM
- IC50 at 48 h [1]: > 17 µM
- viability at 48 h, 12.5 ug/ml [2]: 89%
- selectivity ratio [3]: > 16.8

SMILES: Cc1ncc([N+](=O)[O-])n1CCO [METRONIDAZOLE]
- IC50 at 48 h [1]: > 116 µM
- selectivity ratio [3]: > 64.4

More lines, main results first:

- IC50 (Entamoeba histolytica): 4.38 µM
SMILES: COc1ccc(C2ON=C(c3ccc(C4=NOC(c5ccc(OC)c(OC)c5)O4)cc3)O2)cc1OC (stereo not given)

- IC50 (Entamoeba histolytica): 1.05 µM
SMILES: Cc1ccc(C2ON=C(c3ccc(C4=NOC(c5ccc(C)cc5)O4)cc3)O2)cc1 (stereo not given)
- IC50 at 48 h [1]: 49 µM
- viability at 48 h, 12.5 ug/ml [2]: 82%
- selectivity ratio [3]: 46.7

- IC50 (Entamoeba histolytica): 2.78 µM
SMILES: CCc1ccc(C2ON=C(c3ccc(C4=NOC(c5ccc(CC)cc5)O4)cc3)O2)cc1 (stereo not given)

- IC50 (Entamoeba histolytica): 6.1 µM
SMILES: Clc1ccc(C2ON=C(c3ccc(C4=NOC(c5ccc(Cl)c(Cl)c5)O4)cc3)O2)cc1Cl (stereo not given)

- IC50 (Entamoeba histolytica): 3.96 µM
SMILES: c1ccc(C2ON=C(c3ccc(C4=NOC(c5ccccc5)O4)cc3)O2)cc1 (stereo not given)

- IC50 (Entamoeba histolytica): 1.22 µM
SMILES: Clc1ccccc1C1ON=C(c2ccc(C3=NOC(c4ccccc4Cl)O3)cc2)O1 (stereo not given)
- IC50 at 48 h [1]: 34 µM
- viability at 48 h, 12.5 ug/ml [2]: 96.2%
- selectivity ratio [3]: 27.9
